EPA's CvTdb concentration-time database

What was measured:
Mouse [1] = experiment: concentration in plasma after dosing; settings: 2 h; dosed: 2-Hydroxy-4-methoxybenzophenone; 500 mg/kg; oral; Female; B6C3F1
Mouse [2] = experiment: concentration in plasma after dosing; settings: 3 h; dosed: 2-Hydroxy-4-methoxybenzophenone; 250 mg/kg; oral; Male; B6C3F1
Rat [3] = experiment: concentration in plasma after dosing; settings: 5 min; dosed: Nitrite; 80 mg/kg; oral; Female; F344
Rat [4] = experiment: concentration in plasma after dosing; settings: dosed: Nitrite, 20 mg/kg, iv, Male, F344
Rat [5] = experiment: concentration in plasma after dosing; settings: 2 min; dosed: Nitrite; 20 mg/kg; iv; Male; F344
Rat [6] = experiment: concentration in plasma after dosing; settings: 5 min; dosed: Nitrite; 40 mg/kg; oral; Female; Harlan Sprague-Dawley
Rat [7] = experiment: concentration in plasma after dosing; settings: 10 min; dosed: Nitrite; 80 mg/kg; oral; Female; F344
Rat [8] = experiment: concentration in brain after dosing; settings: 12 h; dosed: Perfluorooctanoic acid; 12 mg/kg; oral; Male; Harlan Sprague Dawley
Rat [9] = experiment: concentration in liver after dosing; settings: 12 h; dosed: Fluorotelomer alcohol 8+2; 80 mg/kg; oral; Female; Harlan Sprague Dawley
Rat [10] = experiment: concentration in liver after dosing; settings: 3 h; dosed: Fluorotelomer alcohol 8+2; 24 mg/kg; oral; Male; Harlan Sprague Dawley
Rat [11] = experiment: concentration in liver after dosing; settings: 12 h; dosed: Perfluorooctanoic acid; 80 mg/kg; oral; Female; Harlan Sprague Dawley
Rat [12] = experiment: concentration in liver after dosing; settings: 12 h; dosed: Fluorotelomer alcohol 8+2; 24 mg/kg; oral; Male; Harlan Sprague Dawley
Rat [13] = experiment: concentration in liver after dosing; settings: 1200 h; dosed: Perfluorooctanoic acid; 12 mg/kg; oral; Male; Harlan Sprague Dawley
Rat [14] = experiment: concentration in kidney after dosing; settings: 12 h; dosed: Fluorotelomer alcohol 8+2; 24 mg/kg; oral; Male; Harlan Sprague Dawley
Rat [15] = experiment: concentration in plasma after dosing; settings: dosed: 678-39-7, 12 mg/kg, iv, Male, F344
Rat [16] = experiment: concentration in liver after dosing; settings: 6 h; dosed: Potassium Perfluorobutane Sulfonate; 20 mg/kg; oral; Male; Harlan Sprague Dawley
Rat [17] = experiment: concentration in kidney after dosing; settings: 12 h; dosed: Potassium Perfluorobutane Sulfonate; 20 mg/kg; oral; Male; Harlan Sprague Dawley
Rat [18] = experiment: concentration in plasma after dosing; settings: 1 h; dosed: Potassium Perfluorobutane Sulfonate; 4 mg/kg; iv; Female; Harlan Sprague-Dawley
Rat [19] = experiment: concentration in plasma after dosing; settings: 0.75 h; dosed: Potassium Perfluorobutane Sulfonate; 4 mg/kg; iv; Female; Harlan Sprague-Dawley
Rat [20] = experiment: concentration in plasma after dosing; settings: dosed: Potassium Perfluorobutane Sulfonate, 4 mg/kg, iv, Male, F344
Rat [21] = experiment: concentration in plasma after dosing; settings: dosed: Potassium Perfluorobutane Sulfonate, 4 mg/kg, iv, Male, F344; remark: listed apart in the source
Rat [22] = experiment: concentration in plasma after dosing; settings: 1.5 h; dosed: Potassium Perfluorobutane Sulfonate; 4 mg/kg; oral; Male; Harlan Sprague Dawley
rat [23] = settings: dosed: benzo[a]pyrene, 1 mg/kg, iv, male, Sprague Dawley
rat [24] = experiment: concentration in liver after dosing (ugEq/g tissue); settings: dosed: benzo[a]pyrene, iv, male, Wistar
monkey = experiment: concentration in blood after dosing; negative times count back from the end of exposure; settings: dosed: methanol, 1200 ppm, inhalation, duration: 6 hr, male, Macaca mulatta
Procedure, shortened: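 Sampling and analytical methods are those of each source and frequently went unreported. The concentration-versus-time and amount-versus-time points were compiled from published in vivo toxicokinetic studies and two structured collections. Most were digitised from plot screenshots with WebPlotDigitizer, with others copied from tables, in the reported units.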

COc1ccc(C(=O)c2ccccc2)c(O)c1 [2-Hydroxy-4-methoxybenzophenone]
Settings | concentration in plasma [µg/mL]
Mouse [1] | 0.0816
Mouse [2] | 0.0372

O=N[O-] [Nitrite]
Settings | concentration in plasma [µg/mL]
Rat [3] | 7.3
Rat [5] | 15.1
Rat [6] | 4.1
Rat [7] | 15.4

Rat [4]
Settings | concentration in plasma [µg/mL]
1 h | 3.1
5 min | 12.6

O=C(O)C(F)(F)C(F)(F)C(F)(F)C(F)(F)C(F)(F)C(F)(F)C(F)(F)F [Perfluorooctanoic acid]
Settings | concentration in brain [ng/g] | concentration in kidney [ng/g] | concentration in liver [ng/g]
Rat [8] | 1260 | – | –
Rat [9] | – | – | 487
Rat [10] | – | – | 1440
Rat [11] | – | – | 64300
Rat [12] | – | – | 1350
Rat [13] | – | – | 7530
Rat [14] | – | 365 | –

Rat [15]
Settings | concentration in plasma [ng/mL]
0.25 h | 102
24 h | 607

O=S(=O)([O-])C(F)(F)C(F)(F)C(F)(F)C(F)(F)F.[K+] [Potassium Perfluorobutane Sulfonate]
Settings | concentration in kidney [ng/g] | concentration in liver [ng/g] | concentration in plasma [ng/mL]
Rat [16] | – | 43800 | –
Rat [17] | 3890 | – | –
Rat [18] | – | – | 5120
Rat [19] | – | – | 2530
Rat [22] | – | – | 12600

concentration in plasma [ng/mL]
Settings | Rat [20] | Rat [21]
3 h | 12800 | 429
5 min | 32200 | 27500

c1ccc2c(c1)cc1ccc3cccc4ccc2c1c34 [benzo[a]pyrene]
rat [23]
Settings | amount in urine after dosing [ng]
2.991 h | 1.11
6.006 h | 1.15
24 h | 1.15

concentration in liver, rat [24]
Settings | 2 mg/kg | 6 mg/kg | 15 mg/kg
0.5 h | 2.43 | 11.4 | 15.2
0.75 h | 1.34 | 11.1 | 13.1
1 h | 0.34 | 5.54 | 4.86
1.5 h | 0.91 | 1.32 | 8.51
2 h | 0.01 | 0.55 | 3.39
3 h | – | 0.15 | 0.72
4 h | – | 0.09 | 0.24
5 h | – | 0.06 | 0.14
5 min | 11.3 | 31.2 | 27.5
6 h | – | 0.06 | 0.16
8 h | – | 0.02 | 0.05
10 min | 6.52 | 24.3 | 29.8
20 min | 4.01 | 16.1 | 21.9
24 h | – | 0.01 | 0.01
32 h | – | 0.02 | –

CO [methanol]
monkey
Settings | concentration in blood [µg/mL]
0.9399 h | 16.1
1.959 h | 9.03
2.967 h | 4.92
4.499 h | 3.11
6.031 h | 0.903

monkey, during exposure
Settings | concentration in blood [µg/mL]
-98 s | 26.9
-5.593 h | 4.82
-5.081 h | 8.33
-3.07 h | 21
